Assay results reported in article PMC6045394 (ACS Omega, 2017).

Assays:
[1] = test system: human lung fibroblast cell line WI-26-VA4; test: In vitro cytotoxicity test, MTT colorimetric assay; format: cell-based; conditions: WI26VA4, 48 h, read-out: IC50 (μM) ± SD Wi-26VA4
[2] = test system: P. falciparum chloroquine-sensitive (3D7) strain; test: In vitro schizonticidal activity, ELISA antiHRPII assay; format: cell-based, Plasmodium falciparum; conditions: for IC50: Plasmodium falciparum, 3D7, 72 h, read-out: IC50 (μM) ± SD P.f. 3D7
[3] = test system: P. falciparum chloroquine-resistant (W2) strain; test: In vitro schizonticidal activity, ELISA antiHRPII assay; format: cell-based, Plasmodium falciparum; conditions: for SI (selectivity index) P.f. W2: SI = IC50 WI-26-VA4/IC50 P. falciparum strain W2
Procedure, shortened: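 W2 parasites grown in human erythrocytes in RPMI 1640 with human plasma, sorbitol-synchronized, plated at 0.05% parasitemia and 1.5% hematocrit. Triplicate drug dilutions for 72 h, freeze-thaw, anti-HRPII ELISA; IC50 is the mean of three assays. WI-26-VA4 fibroblasts: 1:10 serial dilutions (0.1% DMSO), 48 h, MTT read at 550 nm, triplicate. SI = fibroblast IC50 / W2 IC50.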

[4] = test system: RKO-AS45-1 human cell line; test: CBMN; format: cell-based; conditions: 2.5 to 17.7 μM
[5] = test system: S. typhimurium strain TA100; test: Ames/Salmonella mutagenicity assay; format: cell-based, Salmonella typhimurium; conditions: with and without metabolic activation (S9), 6.7 to 30.9 μM
Procedure, shortened: (§1)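 Microsuspension protocol: overnight cultures (1 × 10^9 cells/mL) concentrated 10× by centrifugation, then exposed to five concentrations (TA100 6.7–30.9 μM; TA98 16.7–77.5 μM), with or without S9, 90 min at 37 °C. Plated in histidine/biotin top agar on minimal glucose agar; his+ revertants counted after 48 h at 37 °C. DMSO negative control; MI = treated/control revertants, MI ≥ 2 mutagenic.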

[6] = test system: RKO-AS45-1 human cell line; test: Alkaline comet assay; format: cell-based; conditions: 17.7 μM vs 2.5 μM
[7] = test system: S. typhimurium strain TA98; test: Ames/Salmonella mutagenicity assay; format: cell-based, Salmonella typhimurium; conditions: with and without metabolic activation (S9), 16.7 to 77.5 μM
Procedure, shortened: as §1

CCN(CC)CCCC(C)Nc1ccnc2cc(Cl)ccc12 (stereo not shown) [CQ, chloroquine, reference compound]
IC50 [1]: > 100 µM | IC50 [2]: 0.18 ± 0.05 µM | SI (selectivity index) P.f. W2 [3]: >250

FCCCCCCCCCCOCCCc1cccnc1 [Compound 7, 3-(3-((10-Fluorodecyl)oxy)propyl)pyridine]
nuclear division index (NDI) [4]: None of the concentrations assessed affected the nuclear division index (NDI) values | frequency of micronuclei ([4]; 3 h exposure): altered only at concentrations higher than the IC50 | IC50 [1]: 28.2 ± 3.7 µM | induction of gene mutations (Ames) [5]: not able to induce gene mutations | IC50 [2]: 2.3 ± 0.15 µM | SI (selectivity index) P.f. 3D7 ([2]; SI = IC50 WI-26-VA4/IC50 P. falciparum strain 3D7): 12.2 | increase of in vitro antimalarial activity compared to compound 5c ([3]; P. falciparum W2): 5.8 fold | SI (selectivity index) P.f. W2 [3]: 11.2 | genotoxic concentration relative to IC50 against P. falciparum [6]: about seven times higher | induction of gene mutations (Ames) [7]: not able to induce gene mutations
